Experimental data as given in ChEMBL document CHEMBL4382240, “Discovery of novel 2,5-dihydroxyterephthalamide derivatives as multifunctional agents for the treatment of Alzheimer's disease” (Bioorg Med Chem, 2018).
pIC50: −log10 of the molar value. The source made the active and inactive calls. The calls are words filed in the database; no cut-off is given here.

How the values were obtained:
[1] = Anti-inflammatory activity in […] cells assessed as inhibition of LPS-stimulated NO release at 2.5 uM preincubated for 30 mins followed by LPS stimulation and measured after 24 hrs by Griess reagent based assay relative to control; assay type: functional; conditions: BV-2
Summary of the method: (§1)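 BV-2 cells cultured 24 h in DMEM (10% FBS, glutamine, pyruvate, pen/strep) at 37 °C, 5% CO2. Compound (DMSO stock diluted in PBS) added 30 min before LPS (1.0 µg/mL), then 24 h. Nitrite in supernatant measured by Griess reagent for 10 min at room temperature, A540, against a NaNO2 standard curve. Triplicate wells; mean ± SD of three independent experiments.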

[2] = Disaggregation of Cu2+ induced preformed fibrils of human amyloid beta (1 to 42) at 25 uM after 24 hrs by Thioflavin T based fluorometric assay relative to control
Summary of the method: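 Aβ1-42 (25 µM) with Cu2+ (25 µM) in HEPES buffer pre-aggregated 24 h at 37 °C. Compound (25 µM) then added for a further 24 h at 37 °C. Fibril content measured by ThT fluorescence (glycine-NaOH, pH 8.5). Triplicate; three independent experiments.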

[3] = target: Acetylcholinesterase (Electrophorus electricus) (UniProt O42275); experiment: Mixed-type inhibition of electric eel AChE at 2.5 to 10 uM preincubated for 15 mins followed by varying levels of acetylthiocholine iodide substrate addition by Lineweaver-Burk plot analysis
[4] = Anti-inflammatory activity in […] cells assessed as inhibition of LPS-stimulated TNFalpha release at 2.5 uM preincubated for 30 mins followed by LPS stimulation and measured after 24 hrs by ELISA relative to control; assay type: functional; conditions: BV-2
Summary of the method: (§2)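 Confluent BV-2 cells in DMEM preincubated 30 min with compound, tested over 0.5–10 µM, then stimulated with LPS (1.0 µg/mL) for 24 h. Released TNF-α measured by ELISA following kit instructions. Triplicate wells; mean ± SD of three independent experiments.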

[5] = Cytotoxicity against […] cells assessed as decrease in cell viability up to 10 uM measured after 24 hrs by MTT assay; assay type: cell-based
Summary of the method: (§3)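 BV-2 cells grown 24 h, then treated with compound (0.5, 2.5, 10.0 µM) for 30 min, with or without LPS (1.0 µg/mL), for a further 24 h. MTT (5 mg/mL) added for 4 h, formazan dissolved in DMSO, A490 read. Viability given as percent of untreated cells. Triplicate wells; three independent experiments.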

Homo sapiens = species on record: Homo sapiens; experiment: Anti-inflammatory activity in […] cells assessed as inhibition of LPS-stimulated TNFalpha release at 0.5 uM preincubated for 30 mins followed by LPS stimulation and measured after 24 hrs by ELISA; assay type: functional, cell-based; summary of the method: as §2
[6] = Metal chelating activity assessed as mole fraction of compound required to show 1:2 stoichiometry for compound -Cu2+ complex at 37.5 uM after 30 mins by UV spectrometry method
Summary of the method: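 Molar-ratio titration in methanol: compound fixed at 37.5 µM final, CuCl2 varied from 3.75 to 150 µM final. Spectra corrected by subtracting CuCl2 and compound alone. Absorbance at 274 nm plotted against mole fraction; stoichiometry taken from where the straight lines intersect.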

[7] = Cytotoxicity against […] cells assessed as decrease in cell viability up to 10 uM preincubated for 30 mins followed by LPS stimulation and measured after 24 hrs by MTT assay; assay type: cell-based; summary of the method: as §3
[8] = Anti-inflammatory activity in […] cells assessed as inhibition of LPS-stimulated NO release at 10 uM preincubated for 30 mins followed by LPS stimulation and measured after 24 hrs by Griess reagent based assay relative to control; assay type: functional; conditions: BV-2; summary of the method: as §1
[9] = Metal chelating activity assessed as compound-Fe2+ complex formation at 37.5 uM after 30 mins by UV spectrometry method
Summary of the method: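 Compound and metal salt (CuCl2, ZnCl2, FeSO4 or AlCl3), each 37.5 µM final in methanol, incubated 30 min at room temperature. UV-vis spectra recorded from 200 to 600 nm and compared with the compound alone.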

Butyrylcholinesterase = Butyrylcholinesterase (Rattus norvegicus, UniProt Q9JKC1); experiment: Inhibition of rat serum BuChE using butyrylthiocholine iodide as substrate after 15 mins by Ellman's method; assay type: ADME
Chain of Butyrylcholinesterase (Q9JKC1 whole entry): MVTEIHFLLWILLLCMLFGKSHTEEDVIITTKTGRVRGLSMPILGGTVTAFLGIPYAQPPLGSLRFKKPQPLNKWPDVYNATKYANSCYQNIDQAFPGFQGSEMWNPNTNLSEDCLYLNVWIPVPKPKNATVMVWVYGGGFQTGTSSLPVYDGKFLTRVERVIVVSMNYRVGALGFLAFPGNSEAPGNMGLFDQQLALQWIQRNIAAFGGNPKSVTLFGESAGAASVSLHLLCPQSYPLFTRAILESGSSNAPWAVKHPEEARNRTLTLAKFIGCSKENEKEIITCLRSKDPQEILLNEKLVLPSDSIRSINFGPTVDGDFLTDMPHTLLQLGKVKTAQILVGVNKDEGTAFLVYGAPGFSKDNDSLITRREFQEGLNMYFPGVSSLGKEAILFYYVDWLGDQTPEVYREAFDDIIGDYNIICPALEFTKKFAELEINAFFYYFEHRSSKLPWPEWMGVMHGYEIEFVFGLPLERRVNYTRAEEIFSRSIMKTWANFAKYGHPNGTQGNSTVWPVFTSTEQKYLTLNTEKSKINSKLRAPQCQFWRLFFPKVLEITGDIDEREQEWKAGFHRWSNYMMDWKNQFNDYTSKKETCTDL

Chain of Acetylcholinesterase (Electrophorus electricus) (O42275 24-633 limits assumed): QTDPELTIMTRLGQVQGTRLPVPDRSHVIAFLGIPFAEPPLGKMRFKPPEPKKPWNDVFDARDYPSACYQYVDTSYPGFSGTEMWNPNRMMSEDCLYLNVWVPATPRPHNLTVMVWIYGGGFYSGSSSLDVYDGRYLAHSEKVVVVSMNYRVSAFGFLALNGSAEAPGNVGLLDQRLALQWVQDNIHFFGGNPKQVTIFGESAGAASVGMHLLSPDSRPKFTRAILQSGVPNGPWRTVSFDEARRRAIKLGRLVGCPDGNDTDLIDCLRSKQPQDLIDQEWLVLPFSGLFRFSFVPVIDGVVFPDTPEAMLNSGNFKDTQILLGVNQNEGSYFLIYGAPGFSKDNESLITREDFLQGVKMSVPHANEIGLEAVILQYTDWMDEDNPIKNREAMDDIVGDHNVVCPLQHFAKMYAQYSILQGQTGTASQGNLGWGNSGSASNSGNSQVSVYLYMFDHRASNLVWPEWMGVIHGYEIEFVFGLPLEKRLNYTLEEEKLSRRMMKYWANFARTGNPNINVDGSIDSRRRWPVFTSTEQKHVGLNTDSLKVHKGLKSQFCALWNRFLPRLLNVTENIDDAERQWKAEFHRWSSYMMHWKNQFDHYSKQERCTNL

In the case of CCN(CCCCNC(=O)c1cc(O)c(C(=O)NCCCCN(CC)Cc2ccccc2OC)cc1O)Cc1ccccc1OC, the inhibition at 2.5 µM [1] was 30%, the Activity [2] was 77.2% and the inhibition [3] was “Active”. The inhibition at 2.5 µM [4] was 37.1%, the Activity [5] was “Non-Toxic” and the inhibition (Homo sapiens) was “inactive”. For the same molecule, the Activity [6] was 1.9 molar ratio, the Activity [7] was “Non-Toxic” and the inhibition at 10 µM [8] was 58.3%. The Activity [9] was “Active” and the pIC50 (Butyrylcholinesterase) was under 4.00.
